# Most compounds without a hit are left out; they make up all but 4.7% or so of the library.
# NR3A LBD binder: modulates the human NR3A ligand-binding domain; NR3A LBD differential scanning fluorimetry, Tm shift; 0% = protein alone, 100% = glycine-bound protein; AID 1259313; Tm shift relative to glycine control, % at 25 µM; 340,000 compounds, 2.5% hits;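 active = melting temperature shift of at least 10% of the positive control shift, at one fixed dose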
# MT1-MMP act inh: inhibitors of human MT1-MMP activation. P50281. HT1080 RFP-PRO-GFP cells, GFP/RFP ratio fluorescence, overnight; percent of plate control window, DMSO zero. GFP/RFP ratio change, % at 20 µM. 360,000 compounds, 0.061% hits. AID 651647;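 active = GFP/RFP ratio change of at least 30% with cell ATP level not reduced by more than half and red fluorescence within 50% of control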
#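 Assay system: RFP-PRO-GFP reporter HT1080 cells; read-out basis: GFP/RFP fluorescence ratio; benchmarks: DMSO wells and RFP-L50D-GFP cells; doses: 20 µM single dose, 1% DMSO; schedule: overnight cell settling, then overnight compound exposure, 37 °C, 5% CO2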
# SKN-1 inh: inhibitors of C. elegans SKN-1; C. elegans VP596 Pgst-4::GFP/RFP ratio, acrylamide-induced, 24 h; 360,000 compounds, 0.49% hits; inhibition, % at 21.8 µM; AID 624304;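 active = interference check ratio from 0.5 to 1.5 plus GFP to RFP signal ratio inhibition reaching or exceeding a fixed threshold, cut at about 30% in these data, passing the limit was not always enough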
# ADAM17 inh: inhibitors of human ADAM17; P78536; recombinant ADAM17, EDANS/DABCYL FRET peptide cleavage; inhibition, % at 6.95 µM; 370,000 compounds, 0.83% hits; AID 720648;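 active = inhibition above the mean of compounds lying between control limits plus 3 SD, set per campaign, cut at about 8.5% in these data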;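 also: 0% = DMSO-only wells as the low control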
# Target sequence (P78536 215-824 limits assumed): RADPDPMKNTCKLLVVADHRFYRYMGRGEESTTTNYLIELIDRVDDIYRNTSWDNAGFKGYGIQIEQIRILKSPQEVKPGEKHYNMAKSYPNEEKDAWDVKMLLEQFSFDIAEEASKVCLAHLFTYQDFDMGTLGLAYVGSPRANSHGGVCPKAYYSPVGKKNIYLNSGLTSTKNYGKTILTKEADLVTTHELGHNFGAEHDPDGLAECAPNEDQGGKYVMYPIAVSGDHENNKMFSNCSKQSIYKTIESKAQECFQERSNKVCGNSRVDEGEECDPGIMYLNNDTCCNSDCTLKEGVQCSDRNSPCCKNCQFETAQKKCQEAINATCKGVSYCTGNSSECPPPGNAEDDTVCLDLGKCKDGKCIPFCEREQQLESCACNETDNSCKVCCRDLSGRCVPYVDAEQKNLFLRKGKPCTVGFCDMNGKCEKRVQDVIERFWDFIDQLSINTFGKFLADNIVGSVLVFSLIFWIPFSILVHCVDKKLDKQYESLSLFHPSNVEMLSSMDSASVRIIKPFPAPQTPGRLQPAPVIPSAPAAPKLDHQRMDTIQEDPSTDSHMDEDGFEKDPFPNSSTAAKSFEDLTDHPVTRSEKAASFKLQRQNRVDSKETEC
# ADAM10 inh: inhibitors of human ADAM10; AID 720582; 370,000 compounds, 0.62% hits; O14672; inhibition, % at 7 µM; recombinant ADAM10, EDANS/DABCYL FRET peptide cleavage, 3 h;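 active = inhibition above a per-campaign cutoff equal to the mean of compounds falling between control-based bounds plus 3 SD, cut at about 20% in these data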;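 also: 0% = DMSO wells while the 100% control is not disclosed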
# MPTP inh: inhibitors of mitochondrial permeability transition pore | isolated mouse mitochondria, Ca2+ swelling absorbance, 30 min | 360,000 compounds, 1.4% hits | inhibition, % at 10 µM;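 active = inhibition of 50% or more, scaled per plate between neutral and stimulator controls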;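 also: 0% = DMSO wells given calcium and 100% = 1 mM EGTA wells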
# * hit, by the source's call; i = inactive; / = no result given.
SMILES,NR3A LBD binder,MT1-MMP act inh,SKN-1 inh,ADAM17 inh,ADAM10 inh,MPTP inh
Cc1ccc(NCSc2ccc(Cl)cc2)cc1,-14.4,-21.8,6.4,2.5,1.1,1.1
CCOc1ccc(C(NC(=O)CC)c2c(O)ccc3ccccc23)cc1 (centres undefined),-2.9,-4.9,10.4,-18.9,-81.9,0.9
CCOc1ccc2nc(N=NC3=C(O)CC(C)(C)CC3=O)sc2c1,-5.3,11.4,35.3*,-2.8,-6.6,5.0
Cc1ccc2cc(/C=N/Nc3nc4ccccc4[nH]3)c(Cl)nc2c1,11.7*,1.1,0.4,0.7,-2.2,10.9
COC(=O)c1[nH]c2c(c1C)C(=O)CCC2,1.4,6.6,-4.9,-0.9,11.8,0.2
Cc1[nH]nc2c1[C@@H](c1ccccc1[N+](=O)[O-])C(C#N)=C(N)O2,0.9,-5.3,-2.2,-35.0,-80.3,0.2
COc1ccc(Cc2nnc(NC(=O)Cn3cnc4c3c(=O)n(C)c(=O)n4C)s2)cc1OC,-0.4,2.5,3.3,-3.1,-1.9,0.1
O=C(CNC(=O)c1ccc(Br)o1)Nc1ncccc1O,0.2,1.1,-7.5,-6.3,-11.9,-1.4
COc1ccc(C(=O)c2c(N)sc3c2CCN(C(=O)OC(C)(C)C)C3)cc1,13.1*,-14.4,6.0,-2.2,-2.0,5.0
O=C(O)c1cccc(NC(=O)c2cc(S(=O)(=O)N3CCOCC3)cs2)c1,-0.3,-2.9,5.3,-0.9,-13.6,-5.4
CCOC(=O)c1c(NC(=O)CSc2nnc(-c3ccco3)o2)sc(C(C)=O)c1C,1.3,-0.5,-19.8,-2.9,10.4,10.1
Cc1ccc(-n2c(=O)c3sccc3n(Cc3cc(=O)n4cc(Cl)ccc4n3)c2=O)cc1F,14.8*,0.0,4.2,-5.7,-18.2,-2.3
COc1cccc(CN(C)C(=O)c2ccc(OCC(=O)N3CCOCC3)c(OC)c2)c1,-0.2,1.1,-2.4,-4.2,-7.4,-3.2
O=C(NCC1CC1)c1onc(CSc2nc3ccccc3[nH]2)c1C(=O)NCC1CC1,-6.4,-6.3,-8.2,-4.9,3.8,-0.5
Cc1ccc(-c2cc(N)n(-c3ccccc3)n2)cc1,25.9*,0.2,-0.5,2.0,0.3,0.7
O=C(Cc1nnc(NC(=O)c2ccccc2)s1)N/N=C/c1cccc(O)c1,41.4*,0.9,-7.8,0.8,-0.2,1.9
CCCCNC(=O)C1CCCN(S(=O)(=O)c2ccc(-n3cnnn3)cc2)C1 (centres undefined),0.7,0.0,4.6,-0.8,5.7,-1.0
COc1cccc(CN(C)C(=O)c2cccnc2SC)c1OC,-1.7,1.9,0.1,-3.2,-3.6,-0.9
O=C(O)c1ccc(C[n+]2c(-c3ccccc3)csc2Nc2ccccc2)cc1,17.8*,-9.3,8.2,2.5,2.4,-5.4
O=C(CSc1ncccn1)Nn1cnnc1,2.0,-0.6,-21.8,5.0,-0.8,-3.2
N#CC(C#N)=C1C=C2C=C(N3CCCCC3)CCC2CC1 (centres undefined),21.0*,/,/,/,/,/
CCOC(=O)c1[nH]c2ccc(OC)cc2c1NC(=S)N1CCN(c2cccc(Cl)c2)CC1,13.3*,4.3,2.4,-11.7,-35.8,1.2
Nc1nonc1-n1nnc(C(=O)N/N=C/c2ccc(OCc3ccccc3)cc2)c1CN1CCCCC1,18.4*,-1.4,6.4,1.1,8.6,-0.1
O=S(=O)(Nc1cccc(-c2ccc(N3CCCCCC3)nn2)c1)c1ccc(F)cc1,-3.4,6.8,6.3,-1.9,6.8,-1.6
O=C(Nc1cccc(C(=O)Nc2cccc(Br)c2)c1)c1ccccc1,35.2*,1.6,23.1,0.1,4.5,39.4
SMILES,NR3A LBD binder,MT1-MMP act inh,SKN-1 inh,ADAM17 inh,ADAM10 inh,MPTP inh
COc1ccc(-c2cc(=O)oc3c(C)c(OCC(=O)NCC4CCC(C(=O)O)CC4)ccc23)cc1 (centres undefined),-1.8,0.9,-8.1,-10.6,-33.8,4.4
Cc1cccc(C)c1-n1nnnc1C1(C)CCC(=O)N1CCc1ccccc1F (centres undefined),/,3.3,2.9,-1.9,5.0,0.7
CC(C)(C)c1nc(Sc2ncccc2[N+](=O)[O-])n[nH]1,0.5,0.5,-11.4,-2.0,1.4,0.8
COC(=O)N/N=C(C)/C=C/c1ccccc1,-0.1,0.4,3.5,1.8,0.8,-0.4
COc1ccc2c(CC(=O)N[C@@H](Cc3ccccc3)C(=O)O)cc(=O)oc2c1C,1.7,0.1,12.7,-442.1,i,-0.4
CSc1nc2ccccc2c(=O)n1N,7.3,-3.9,9.2,-5.1,-0.4,-1.5
Cn1c(Cn2nnc3ccccc32)nnc1SCC(=O)Nc1ccc2c(c1)OCO2,5.4,-1.0,8.2,-6.5,-11.0,-0.2
CCc1cccc2c1NC(=O)C21OCCO1,1.4,-1.6,-9.3,-3.6,-4.8,-0.8
CCOC(=O)/C(C#N)=C/c1c(Oc2cccc(C)c2)nc2ccccn2c1=O,-1.2,-2.0,-3.1,-4.7,1.8,6.4
FC(F)(F)c1cccc(NC(=S)NCc2ccccn2)c1,-3.2,1.9,6.0,0.8,7.5,8.5
Fc1ccc(Nc2nc3ccccc3s2)cc1,19.5*,-1.3,7.3,3.9,9.6,-0.5
COc1cccc(C(=O)NNC(=O)c2ccccc2)c1,1.6,-0.7,1.3,-2.2,-7.5,-1.0
Cn1c(-c2ccc(CN3CCCCC3)o2)nc2ccccc21,5.6,-1.2,36.0*,-15.9,-54.0,1.3
NS(=O)(=O)c1ccc(Nc2nc(-c3ccc4ccccc4c3)cs2)cc1,24.6*,-6.8,12.0,-2.2,-6.9,0.6
COCc1cc(/C=N\NC(=O)c2ccc(Cl)cc2)ccc1OC,11.3*,2.4,8.5,-1.1,-0.2,5.4
Cc1ccc(NC(=O)N/C=C/c2ccc(Cl)cc2)cc1,16.4*,-1.2,-4.7,2.7,10.5,-0.4
COc1cccc(NC(=O)CSc2nnc(NC(=O)C3CCC3)s2)c1,12.4*,-2.8,7.3,-0.7,2.5,0.7
Clc1ccc(OCc2nc3ccccc3[nH]2)cc1,0.0,6.2,19.0,2.7,5.1,-0.2
CCOc1ccc(C(=O)Nc2ccc(NC(=O)c3ccccc3)c(C)c2)cc1[N+](=O)[O-],17.9*,0.4,1.9,-0.6,-1.2,0.4
CCOC(=O)C1=NOC2(C1)C(=O)Nc1ccc(OC(F)(F)F)cc12 (centres undefined),/,3.1,4.8,-1.9,-5.3,0.0
CCOc1ccc(-c2c(C(=O)N/N=C/c3ccc(Cl)cc3)nnn2-c2nonc2N)cc1,13.4*,-1.1,2.8,6.2,9.4,-0.7
CC(C)NC(=O)C12CC3CC(C1)CC(n1cnc(Cl)n1)(C3)C2,-0.6,1.0,3.7,-1.6,-0.4,-1.2
CSc1ccc(S(=O)(=O)Nc2ccccc2C(=O)N2CCOCC2)cc1,0.3,-2.7,17.5,-1.5,-1.5,-0.7

# Source: PubChem BioAssay (several laboratories)
